Article PMC5497587 (Molecular pharmaceutics, 2017)

What was measured:
[1] = test system: human and guinea pig smooth muscle tissue; settings: cited from earlier work
[2] = cited from earlier work
[3] = test system: airway hyperresponsiveness and airway eosinophilia; settings: cited from earlier work
[4] = test system: GABAARs expressed on splenocytes; experiment: Automated patch-clamp electrophysiology for splenocytes; format: cell-based, mouse; settings: splenocytes from ova s/c mice
[5] = test system: inflammatory cells in bronchoalveolar lavage fluid; experiment: Inflammatory cells in BALF of ova s/c BALB/c mice; format: in vivo, mouse
Procedure, shortened: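 Male BALB/c mice (5–10 wk), ova-sensitised/challenged, 10 per group; dexamethasone 4 mg/kg i.p. daily for 8 days (10% DMSO/40% propylene glycol/50% PBS); test compounds 100 mg/kg b.i.d. by gavage for 5 days. BAL with 1 ml Ca/Mg-free PBS, RBC lysis, Fc block, 30 min 4 °C antibody staining. CD45+ count gives cells/ml; CCR3+/GR1+/CD4+/CD11b+ frequencies × total; mean ± SEM versus vehicle.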

Structure (SMILES): C#Cc1ccc2c(c1)C(c1ccccc1F)=N[C@H](C)c1c(C(=O)OCC)ncn1-2 [SH-053-2′F-R-CH3]
- smooth muscle relaxation ex vivo [1]: relax human and guinea pig smooth muscle tissue
- blood brain barrier crossing [2]: can cross the blood brain barrier

Structure (SMILES): C=CCc1ccc(O)c(-c2ccc(O)c(CC=C)c2)c1 [honokiol]
- AHR and lung eosinophilia ([3]; acute and chronic administration, ova s/c mouse asthma model): reduced AHR and lung eosinophilia

Structure (SMILES): NCc1cc(=O)[nH]o1 [muscimol]
- induced current change relative to current change induced by GABA [4]: around 50%

Structure (SMILES): C[C@@H]1C[C@H]2[C@@H]3CCC4=CC(=O)C=C[C@]4(C)[C@@]3(F)[C@@H](O)C[C@]2(C)[C@@]1(O)C(=O)CO [dexamethasone]
- CD4+ T cell population in BALF ([5]; 4 mg/kg i.p. for 8 days): significantly reduced
- CD11b+ leukocyte population in BALF ([5]; i.p. 4 mg/kg daily for 8 days): as did dexamethasone treatment
- eosinophils (CCR3+) in BALF by flow cytometry ([5]; i.p. 4 mg/kg daily for 8 days): almost completely eliminated
- reduction of white blood cells in BALF ([5]; i.p. 4 mg/kg daily for 8 days, compared with compounds 1 and 2): more pronounced
- AHR in ova s/c mice ([3]; dexamethasone treated ova s/c mice): reduced AHR
